Bioassay records: PubChem BioAssay, several laboratories
Only some compounds are listed: those with a hit (about 2% of all), similar ones and a draw of the others.
Autophagy mod: alters autophagy in cells | hit rate 0.98% among 190,000 | calls only at 10 µM (by protocol) | MEF GFP-LC3 puncta imaging; test concentration mostly 10 µM;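 active = percentage of spot-positive cells more than 3 SD above its plate mean, without a fluorescence outlier flag or 80% toxicity; inconclusive = no clear call, values can overlap the other calls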;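 note: spot-positive cell cutoff set from DMSO-treated cells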
Dynein transport: dynein cargo transport inhibition | 3617.4 mouse cells, GR-EGFP nuclear translocation imaging; test concentration mostly 20 µM; stimulated with dexamethasone, 1 µM; stronger effect = lower value | z-score, hits read low | hit rate 0.47% among 220,000;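 active = plate z-score of nuclear minus cytoplasmic receptor signal below a set negative limit, without overly bright fluorescence or cell loss, cut at about -3.5 in these data, passing the limit was not always enough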;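 note: z-score of nuclear minus cytoplasmic ring GR-EGFP intensity difference per well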
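Also added: dexamethasone, 1.0 µM final. Medium: tet-free, stripped-serum medium. Detection: fixed, Hoechst-stained cells imaged at 10x for EGFP. Read-out: nuclear-to-cytoplasmic GR-EGFP distribution per well. Times: induction 48 h, compound 1 h, agonist 30 min.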
INS promoter inh: TRM-6 insulin promoter activity inhibition; TRM-6 cells (human fetal islet line), insulin promoter-eGFP reporter, imaging; reporter expression induced with tamoxifen; inhibition, % at 2 µM; hit rate 0.9% among 130,000;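 active = inhibition above the mean plus 3 SD, with well images judged a real hit on visual review, cut at about 60% in these data, passing the limit was not always enough; inconclusive = inhibition over the cutoff but images rejected on review; inactive = inhibition not above the cutoff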
Ins promoter up: MIN6 insulin promoter up-regulation. MIN6 insulin promoter-GFP reporter, high-content imaging; stronger effect = higher value. z-score at 5 µM. hit rate 0.3% among 190,000. AID 1625;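 active = z-score above 3 at 5 µM with at least 500 cells counted in the well; inconclusive = wells under 500 cells, flagged as cytotoxic or low count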
Numbers without * were called inactive; i = inactive; ? = inconclusive; . = no result shown; + = active, no number; ! = repeats disagree.

SMILES	Autophagy mod	Dynein transport	INS promoter inh	Ins promoter up
Cc1ccc2nc(N/C(=N/S(=O)(=O)c3cccs3)c3ccccc3Cl)sc2c1	i	0.38	.	-0.31
CCCn1nnc(NC(=O)c2cc(Br)ccc2OC)n1	i	0.34	84*	0.2
CC(C)OC(=O)c1ccc(NC(=O)c2ccccc2)cc1	+	0.23	-23	.
OC1(c2cccc(C(F)(F)F)c2)CCN(c2ncnc3c2[nH]c2ccccc23)CC1	+	-0.45	.	.
Clc1ccc2oc(-c3ccccn3)nc2c1	i	-0.47	37	3*
Cc1cccc(Sc2ccc([N+](=O)[O-])cc2[N+](=O)[O-])n1	i	-0.1	-49	-0.04
CCOc1ccc(C(=O)N2CCN=C2SC)cc1OCC	+	-0.85	.	0.37
CCN1/C(=C/c2cc[n+](CCCS(=O)(=O)[O-])c3ccccc23)Sc2ccccc21	i	0.46	.	6.1*
O=c1c2ccccc2c(/C=N/c2ncn[nH]2)c(O)n1Cc1ccccc1	i	-0.32	71*	0.78
Clc1ccc2[nH]c3c(NCCCN4CCOCC4)ncnc3c2c1	i	-0.42	.	-0.27
CCC(=O)Nc1ccc(C(=O)n2nc(C)cc2C)cc1	i	3.3	.	0.62
CCOC(=O)c1nn(-c2cccc(Cl)c2)c(C)c1C(C)=O	i	-0.64	92*	0.2
COC(=O)c1cc(=O)n(CCc2ccccc2)c(=Nc2ccc(F)cc2)s1	.	-3.3	.	-0.56
O=C(COC(=O)CNC(=O)c1ccc(Cl)cc1Cl)Nc1ccc(N2CCOCC2)cc1	i	0.15	.	-0.2
Cc1ccc(CNc2ccc3c(c2)ncn3C(C)(C)C)cc1	i	0.097	.	-0.1
Cc1nc2ccc(NC(=O)c3cc([N+](=O)[O-])cc([N+](=O)[O-])c3Cl)cc2s1	i	-3.6*	.	1.4
COc1ccc(CN2CCN(C(=O)CC(C)C)CC2)cc1OC	i	0.071	-13	0.11
Cc1ccc(C(=O)C(C(=O)/C=C/c2ccccc2)=C2SCCCS2)cc1	i	-4.5*	-378	.
CCN(CC)c1ccc2cc(-c3nc4ccccc4n3C)c(=O)oc2c1	i	1.7	-138	1.7
COc1ccc2[nH]c3c(NCCC4=CCCCC4)ncnc3c2c1	i	0.55	65*	.
CCN1CCCC1CNc1ncnc2c1[nH]c1ccc(Cl)cc12 (stereo not drawn)	+	-0.6	21	-2.3
CCC(/C=C1\Sc2ccc(OC)cc2N1CC)=C\c1sc2ccc(OC)cc2[n+]1CCCS(=O)(=O)[O-]	i	-0.55	-18	-3.3
O=C(NCCSc1ccccc1)c1cncc(Br)c1	i	1.2	75*	-0.6
Cc1ccc(NC(=S)Nc2cccnc2)c(S(=O)(=O)N2CCCCC2)c1	i	-0.23	-36	-0.6
COc1ccc(-c2cc(C3CC3)nc(SCC(=O)c3cccs3)c2C#N)cc1	+	0.25	.	0.33
SMILES	Autophagy mod	Dynein transport	INS promoter inh	Ins promoter up
CC1CCCCN1S(=O)(=O)c1cccc(S(=O)(=O)N2CCOCC2)c1 (stereo not drawn)	.	1.3	.	0.13
O=C(NC(=S)Nc1ccccc1N1CCOCC1)c1ccc(-c2ccccc2F)o1	.	0.048	.	-1.8
CCN1CCN(CCOc2cccc(Oc3ccccc3)c2)CC1	i	0.036	.	-0.04
CC(=O)Nc1ccc(CN2CCCC(C(=O)c3ccc(C(F)(F)F)cc3)C2)cc1 (stereo not drawn)	i	-0.47	.	-0.86
C/C(CC(=O)Nc1cccnc1)=N\NC(=O)C(=O)Nc1cccc(C)c1	+	0.043	-29	-0.48
Cc1cc(NC(=O)Cn2ccsc2=N)c([N+](=O)[O-])cc1C	i	-0.44	-67	-0.14
COc1ccc(-c2c(C#N)c(C)nc3c2C(=O)c2ccccc2-3)cc1	i	1.1	89*	-0.45
C=CCn1c(=S)sc2c(=O)[nH]cnc21	.	0.76	.	.
CC(C)(C)C(=O)Nc1ccc(NC(=O)C(C)(C)C)cc1	.	2.1	.	0.24
Cc1cc(C)n(C(=O)c2ccc(NC(=O)CC(C)C)cc2)n1	i	0.54	74*	-0.16
Cc1cc(NS(=O)(=O)c2ccc(NC(=O)c3oc4ccccc4c3C)cc2)no1	i	0.21	79*	1.4
Cn1c(=O)n(C)c2cc([N+](=O)[O-])c(N3CCN(C(=O)c4ccccc4)CC3)cc21	i	-0.93	10	?
O=C(NC1CCCCC1)C(c1ccncc1)N(CC1CCCO1)C(=O)C(F)(F)F (stereo not drawn)	i	1.3	90*	0.79
CCN1CCN(CCNC(=O)c2ccc(/C=C3/Sc4ccccc4N(Cc4cccc(Cl)c4)C3=O)cc2)CC1	+	2.4	.	-2.1
COC(=O)c1sccc1NC(=O)CC1C(=O)NCCN1C(=O)Nc1cc(Cl)ccc1OC (stereo not drawn)	.	3.2	.	-0.14
O=C(CSCc1ccc(Br)cc1)N1CCCC1	i	0.75	.	-0.15
COc1c(C)cc(Br)cc1C(=O)Nc1ccc(Cc2ccncc2)cc1	+	-0.66	.	0.71
C=CCn1c(SCC(=O)NCc2ccc3c(c2)OCO3)nnc1-c1cccnc1	i	-0.17	76*	0.44
CCOC(=O)c1nnn(-c2nonc2N)c1-c1ccc(OCC)cc1	i	0.075	0	3.8*
Cc1ccc(NC(=O)CCC(=O)OCC(=O)c2ccc(Oc3ccc([N+](=O)[O-])cc3)cc2)cc1C	i	-0.69	-49	0.19
CC(C)(CO)NC(=O)C12CC3CC(CC(Br)(C3)C1)C2	.	0.15	.	0.14
COc1ccccc1OCC(=O)Sc1ccc(C)cc1	i	-0.66	.	0.07
CCN(CC)CCCC(C)Nc1c2ccc(Cl)cc2nc2ccc(OC)cc12 (stereo not drawn)	.	.	.	12*
Cc1cccc(NC(=S)NC(=O)/C=C/c2ccco2)c1	+	-0.16	.	1.2
COc1ccc(/C=N/N=C2/NC(=O)C(CC(=O)O)S2)cc1OS(=O)(=O)c1ccccc1 (stereo not drawn)	i	-0.08	.	-0.51
SMILES	Autophagy mod	Dynein transport	INS promoter inh	Ins promoter up
COc1cccc(OCCn2cc(/C=N/NC(=O)c3ccncc3)c3ccccc32)c1	+	0.23	37	-0.06
Cc1cc(C(=O)CSc2nn3c(=O)c(C(C)(C)C)nnc3s2)c(C)n1C	i	-0.32	-13	0.57
CCCSc1nc2cc(C)c(C)cc2n1CC(C)O (stereo not drawn)	i	0.74	.	0.41
CCC(COC)NCc1cn(-c2ccc(OC)cc2)nc1-c1cccc(F)c1 (stereo not drawn)	i	-0.73	.	-0.06
N#Cc1ncc(Cl)c2ccccc12	.	-0.2	.	-0.12
Cc1cccc(-n2c(O)c(C=Nc3ccc(O)cc3)c3ccccc3c2=O)n1	i	-1.1	7	-0.35
COc1ccccc1NC(=O)/C(C#N)=C/C=C/c1ccco1	+	-1.1	-40	.
CCc1ccc(CCC(=O)Nc2sc3c(c2C#N)CCCC3)o1	+	-0.68	-16	-0.19
O=C(O)C1CC=CCC1C(=O)c1ccccc1 (stereo not drawn)	i	0.6	66*	-1.1
Cc1cc(-c2nnc(CCC(=O)N(C)C(C)c3cccs3)o2)no1 (stereo not drawn)	.	-0.44	.	.
CCOC(=O)c1c(NC(C)=O)sc2c(OCC(O)CNC(C)(C)C)c(Br)ccc12 (stereo not drawn)	+	-4.2	.	1.4
